The target in test [1] is T1, Lethal factor (Bacillus anthracis, UniProt P15917).
T1 sequence (P15917 whole entry): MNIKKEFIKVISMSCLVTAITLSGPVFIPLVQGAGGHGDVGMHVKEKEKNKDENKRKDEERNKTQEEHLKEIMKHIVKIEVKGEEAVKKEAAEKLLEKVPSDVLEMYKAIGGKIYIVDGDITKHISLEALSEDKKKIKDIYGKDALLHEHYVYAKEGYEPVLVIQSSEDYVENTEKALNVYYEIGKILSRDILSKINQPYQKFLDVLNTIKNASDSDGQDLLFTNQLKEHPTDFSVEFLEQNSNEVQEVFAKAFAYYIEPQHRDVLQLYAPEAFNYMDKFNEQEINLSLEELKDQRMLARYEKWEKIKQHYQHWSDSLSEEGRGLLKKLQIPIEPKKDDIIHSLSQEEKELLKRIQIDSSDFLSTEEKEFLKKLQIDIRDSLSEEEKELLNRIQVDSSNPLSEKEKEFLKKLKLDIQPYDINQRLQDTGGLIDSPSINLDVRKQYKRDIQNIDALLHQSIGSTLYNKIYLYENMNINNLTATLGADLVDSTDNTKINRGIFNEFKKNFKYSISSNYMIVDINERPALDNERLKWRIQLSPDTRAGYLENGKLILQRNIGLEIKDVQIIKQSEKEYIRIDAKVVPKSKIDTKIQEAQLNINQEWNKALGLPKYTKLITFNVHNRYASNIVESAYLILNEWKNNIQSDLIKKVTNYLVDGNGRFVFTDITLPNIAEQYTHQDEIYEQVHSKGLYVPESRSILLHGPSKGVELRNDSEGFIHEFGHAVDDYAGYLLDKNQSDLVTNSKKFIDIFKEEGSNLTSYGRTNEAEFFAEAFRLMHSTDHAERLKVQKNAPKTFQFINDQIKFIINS
Briefly: Inhibition of Bacillus anthracis lethal factor protease using substrate containing CyPet and YPet linked by RRKKVYPYPMEGTIA sequence preincubated for 30 mins followed by substrate addition measured every 2 mins for 3 hrs by FRET assay. An outline of the steps: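 Purified LF (50 nM) in pH 7.2 buffer (10 μM CaCl2, 10 μM MgCl2, 20 μM ZnCl2, 20 mM sodium phosphate, 100 mM NaCl) preincubated at room temperature with inhibitor (1 nM–10 μM). FRET substrate added to 10 nM final. Read at 405 nm excitation, 535 nm intensity ratio It/I0. Initial velocities were normalised to uninhibited LF, and IC50 came from a variable-slope log(inhibitor)–response fit.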

For test [2], the target named is T1, Lethal factor. Nature of the test: Non-competitive inhibition of Bacillus anthracis lethal factor protease using substrate containing CyPet and YPet linked by RRKKVYPYPMEGTIA sequence preincubated for 30 mins followed by substrate addition measured every 2 mins for 3 hrs by FRET assay. The procedure, abridged:
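Ki was derived from the IC50 with the non-competitive tight-binding relation Ki = IC50 − E0/2, where E0 is the enzyme concentration (50 nM LF). The IC50 comes from the FRET assay: pH 7.2 Ca/Mg/Zn phosphate–NaCl buffer, inhibitor 1 nM–10 μM, 10 nM substrate, 405 nm excitation, 535 nm read, initial velocities fitted to a variable-slope curve.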

Residues, ends and D or L forms follow the SMILES beside them.

`CC[C@H](C)[C@H](NC(=O)[C@H](CS)NC(=O)[C@H](CCCNC(=N)N)NC(=O)[C@H](CS)NC(=O)[C@@H](NC(=O)CNC(=O)[C@H](Cc1cnc[nH]1)NC(=O)[C@H](CC(C)C)NC(=O)[C@H](CS)NC(=O)[C@H](C)NC(=O)[C@H](CS)NC(=O)[C@H](CCCNC(=N)N)NC(=O)[C@H](CS)NC(=O)[C@H](Cc1ccccc1)NC(=O)CN)C(C)C)C(=O)N[C@@H](CS)C(=O)N[C@H](C(=O)N[C@@H](CCCNC(=N)N)C(=O)O)[C@@H](C)O` (H-GFCRCACLHGVCRCICTR-OH) gave an IC50 in test [1] of 971 nM. Also, the Ki in test [2] was 946 nM.
In the case of `CC[C@H](C)[C@H](NC(=O)[C@H](CS)NC(=O)[C@H](CC(=O)O)NC(=O)[C@H](CS)NC(=O)[C@H](CO)NC(=O)[C@H](CO)NC(=O)[C@H](CCCNC(=N)N)NC(=O)CNC(=O)[C@H](CS)NC(=O)[C@H](Cc1ccccc1)NC(=O)[C@H](CS)NC(=O)[C@H](CCCNC(=N)N)NC(=O)[C@H](CS)NC(=O)[C@H](Cc1ccccc1)NC(=O)CN)C(=O)N[C@@H](CS)C(=O)N[C@H](C(=O)N[C@@H](CCCNC(=N)N)C(=O)O)[C@@H](C)O` (H-GFCRCFCGRSSCDCICTR-OH), in test [1], half-maximal inhibition (IC50) required 1200 nM. In test [2], this compound came in with a Ki of 1170 nM.
Compound `CC[C@H](C)[C@H](NC(=O)[C@H](CS)NC(=O)[C@H](CCCNC(=N)N)NC(=O)[C@H](CS)NC(=O)[C@@H](NC(=O)CNC(=O)[C@H](CCCNC(=N)N)NC(=O)[C@H](CCCNC(=N)N)NC(=O)[C@H](CS)NC(=O)[C@H](CC(C)C)NC(=O)[C@H](CS)NC(=O)[C@H](CCCNC(=N)N)NC(=O)[C@H](CS)NC(=O)[C@H](Cc1ccccc1)NC(=O)CN)C(C)C)C(=O)N[C@@H](CS)C(=O)N[C@H](C(=O)N[C@@H](CCCNC(=N)N)C(=O)O)[C@@H](C)O` (H-GFCRCLCRRGVCRCICTR-OH) yielded a 50% inhibitory concentration (IC50) in test [1] of 406 nM. In addition, in test [2], the Ki was 381 nM.
`CC[C@H](C)[C@H](NC(=O)[C@H](CS)NC(=O)[C@H](Cc1c[nH]c2ccccc12)NC(=O)[C@H](CS)NC(=O)CNC(=O)[C@H](Cc1ccc(O)cc1)NC(=O)[C@H](CCCNC(=N)N)NC(=O)[C@H](CO)NC(=O)[C@H](CS)NC(=O)[C@@H]1CCCN1C(=O)[C@H](CS)NC(=O)[C@H](CCCNC(=N)N)NC(=O)[C@H](CS)NC(=O)[C@H](Cc1ccccc1)NC(=O)CN)C(=O)N[C@@H](CS)C(=O)N[C@H](C(=O)N[C@@H](CCCNC(=N)N)C(=O)O)[C@@H](C)O` (H-GFCRCPCSRYGCWCICTR-OH) returned an IC50 in test [1] of 971 nM. The compound further showed a Ki in test [2] of 946 nM.

The values are drawn from ChEMBL document CHEMBL4184151, “In-cell production of a genetically-encoded library based on the θ-defensin RTD-1 using a bacterial expression system” (Bioorg Med Chem, 2018).
